The test system of experiment [1] is Calf thymus DNA. As to the kind of experiment: Binding affinity to calf thymus DNA assessed as hypochromic shift after 30 mins by spectral analysis. The experiment is classed as nucleic-acid assay. The note with it: Bos taurus.
Experiment [2] concerns Calf thymus DNA. As to the kind of experiment: Binding affinity to calf thymus DNA assessed as bathochromic shift after 30 mins by spectral analysis. The experiment is classed as nucleic-acid assay. The note with it: Bos taurus.
For experiment [3], the system named is Calf thymus DNA. As to the kind of experiment: Binding affinity to calf thymus DNA assessed as isosbestic point after 30 mins by spectral analysis. The conditions noted are these: Bos taurus. Format: nucleic-acid assay.
For the next experiment, the system named is P388. As to the kind of experiment: Antitumor activity against mouse P388 cells allografted in CD2F1 mouse assessed as increase in life span at 25 mg/kg administered daily for 9 days. Format: functional. Put shortly: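 P-388 leukaemia in CD2F1 mice, screened by the NCI Drug Research and Development Program. Dosing was by daily injection for 9 days, up to 25 mg/kg per injection. The read-out was increased life span (ILS), with ILS >25% taken as the minimum for activity.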

In experiment [4] the test system is Bacillus spizizenii. As to the kind of experiment: Antibacterial activity against Bacillus subtilis ATCC 6633 at 0.65 ug/ml by cup-plate diffusion assay. The experiment is classed as functional. The note with it: read-out: IZ. The method in brief: (§1)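 Cup-plate agar diffusion with 6-mm stainless steel cylinders on nutrient agar seeded with B. subtilis ATCC 6633, incubated at 37 °C. Activity is read as the zone of inhibition, compared with actinomycin D standards. On repeat assays, test concentrations were adjusted to give zones of roughly the same size as the standards.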

Experiment [5] deals with Calf thymus DNA. As to the kind of experiment: Binding affinity to calf thymus DNA at DNA/drug ratio of 12:1 after 30 mins by ultracentrifugation method. Format: nucleic-acid assay. The conditions noted are these: Bos taurus. Put shortly:
(§2)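 Drug at about 5×10^-6 M with calf thymus DNA at 0, 1.94, 2.27, 3.35 and 9.45×10^-5 M in pH 7.00 1 M NaCl–0.008 M Tris buffer, equilibrated 30 min, then spun at 150 000g for 6 h at 25 °C. Free drug was measured in the supernatant. Bound drug was measured by dissolving the pellet in 50% DMF and reading A443 against drug in 50% DMF. Repeated at varied drug/DNA ratios.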

For experiment [6], the system named is Bacillus spizizenii. As to the kind of experiment: Antibacterial activity against Bacillus subtilis ATCC 6633 at 3.85 ug/ml by cup-plate diffusion assay. The experiment is classed as functional. The note with it: read-out: IZ. The method in brief:
as §1

In experiment [7] the test system is Bacillus spizizenii. As to the kind of experiment: Antibacterial activity against Bacillus subtilis ATCC 6633 at 5 ug/ml by cup-plate diffusion assay. The experiment is classed as functional. The note with it: read-out: IZ. Put shortly:
as §1

Experiment [8] relates to Bacillus spizizenii. As to the kind of experiment: Antibacterial activity against Bacillus subtilis ATCC 6633 at 2.35 ug/ml by cup-plate diffusion assay. Format: functional. The conditions noted are these: read-out: IZ. Put shortly:
as §1

The test system of experiment [9] is Calf thymus DNA. As to the kind of experiment: Binding affinity to calf thymus DNA at DNA/drug ratio of 25:1 after 30 mins by ultracentrifugation method. Format: nucleic-acid assay. The note with it: Bos taurus. The method in brief:
as §2

For experiment [10], the system named is Bacillus spizizenii. As to the kind of experiment: Antibacterial activity against Bacillus subtilis ATCC 6633 at 2.50 ug/ml by cup-plate diffusion assay. The conditions noted are these: read-out: IZ. Format: functional. Put shortly:
as §1

For experiment [11], the system named is Bacillus spizizenii. As to the kind of experiment: Antibacterial activity against Bacillus subtilis ATCC 6633 at 1.25 ug/ml by cup-plate diffusion assay. The experiment is classed as functional. The conditions noted are these: read-out: IZ. The method in brief: as §1
The subject of experiment [12] is Calf thymus DNA. As to the kind of experiment: Binding affinity to calf thymus DNA assessed as reduction in absorbance after 30 mins by spectral analysis. Format: nucleic-acid assay. Also on record: scale not given: the % may be the effect or the level left. The note with it: Bos taurus.
The subject of experiment [13] is Calf thymus DNA. As to the kind of experiment: Binding affinity to calf thymus DNA after 30 mins by ultracentrifugation method. The experiment is classed as nucleic-acid assay. The note with it: Bos taurus. Put shortly:
as §2

Experiment [14] has as its system Bacillus spizizenii. As to the kind of experiment: Antibacterial activity against Bacillus subtilis ATCC 6633 at 40 ug/ml by cup-plate diffusion assay relative to actinomycin D. Format: functional. Put shortly:
as §1

Experiment [15] concerns Bacillus spizizenii. As to the kind of experiment: Antibacterial activity against Bacillus subtilis ATCC 6633 at 40 ug/ml by cup-plate diffusion assay. The experiment is classed as functional. The note with it: read-out: IZ. Put shortly: as §1

SMILES strings stand for the structures. Active and inactive are the calls of the source. The calls are words filed in the database; no cut-off is given here. Starred links: 1 amine or outer side, 2 acyl side, 3 side chain; linkers in the order of their positions; H or OH if unused. Positions of bridges follow the written chain, without caps; N, C: chain ends. Non-standard residues stand in square brackets, D forms with d. Residues, ends and D or L forms follow the SMILES beside them. Chains are numbered I, II in the order given. Actinocin(1to9) = Cc1c2oc3c(C)ccc(C(=O)[*:2])c3nc-2c(C(=O)[*:1])c(N)c1=O; NMeV = CN[C@H](C(=O)O)C(C)C; Sar = CNCC(=O)O Some results are limits rather than exact numbers.

Turning to `COC(=O)[C@H](NC(=O)[C@@H](NC(=O)c1c2nc3c(C(=O)N[C@H](C(=O)N[C@@H](C(=O)OC)C(C)C)[C@@H](C)OC(C)=O)ccc(C)c3oc-2c(C)c(=O)c1N)[C@@H](C)OC(C)=O)C(C)C`, the outcome in the experiment with Calf thymus DNA [1], with Calf thymus DNA [2] and in the experiment with Calf thymus DNA [3] was inactive. In addition, the Activity result with P388 was “<=25%”.

For the compound `Cc1c2oc3c(C)ccc(C(=O)N[C@@H]4C(=O)N[C@H](C(C)C)C(=O)N5CCC[C@H]5C(=O)N(C)CC(=O)N(C)[C@@H](C(C)C)C(=O)O[C@@H]4C)c3nc-2c(C(=O)N[C@@H]2C(=O)N[C@H](C(C)C)C(=O)N3CCC[C@H]3C(=O)N(C)CC(=O)N(C)[C@@H](C(C)C)C(=O)O[C@@H]2C)c(N)c1=O` [DACTINOMYCIN] (I: T[dV]P[Sar][NMeV] / II: T[dV]P[Sar][NMeV]; ester I:1-I:C, II:1-II:C; linker I:N-II:N via Actinocin(1to9)), the result in the experiment with Calf thymus DNA [1], in the experiment on Calf thymus DNA [2] and in the experiment with Calf thymus DNA [3] was Active. Moreover, the zone of inhibition at 0.65 µg/mL with Bacillus spizizenii [4] is 8.5 mm. Moreover, the Activity was 70% with Calf thymus DNA [5], 85% with Calf thymus DNA [9], 30% with Calf thymus DNA [12] and “<=25%” in the experiment with P388. Further, the zone of inhibition at 3.85 µg/mL with Bacillus spizizenii [6] came out at 16.6 mm. The zone of inhibition at 5 µg/mL with Bacillus spizizenii [7] is 18.2 mm. The zone of inhibition at 2.35 µg/mL with Bacillus spizizenii [8] turned out to be 14.3 mm. In the experiment with Bacillus spizizenii [10], the zone of inhibition at 2.5 µg/mL was 14.5 mm. The zone of inhibition at 1.25 µg/mL in the experiment on Bacillus spizizenii [11] was 11.1 mm. Moreover, the Ka in the experiment on Calf thymus DNA [13] came to 1.56 ×10⁶ /M.

Consider `Cc1c2oc3c(C)ccc(C(=O)N[C@H](C(=O)N[C@@H](C(=O)NN)C(C)C)[C@@H](C)O)c3nc-2c(C(=O)N[C@H](C(=O)N[C@@H](C(=O)NN)C(C)C)[C@@H](C)O)c(N)c1=O`, for which the outcome in the experiment on Calf thymus DNA [1], with Calf thymus DNA [2] and with Calf thymus DNA [3] was inactive. Also, the Activity result in the experiment on P388 is on record as “<=25%”.

In the case of `COC(=O)[C@@H]1CCCN1C(=O)[C@H](NC(=O)[C@@H](NC(=O)c1c2nc3c(C(=O)N[C@H](C(=O)N[C@@H](C(=O)N4CCC[C@H]4C(=O)OC)C(C)C)[C@@H](C)O)ccc(C)c3oc-2c(C)c(=O)c1N)[C@@H](C)O)C(C)C`, the outcome in the experiment with Calf thymus DNA [1], in the experiment with Calf thymus DNA [2] and in the experiment with Calf thymus DNA [3] was inactive. The Activity entry in the experiment on P388 is “<=25%”.

`COC(=O)[C@@H]1CC(=O)CN1C(=O)[C@H](NC(=O)[C@@H](NC(=O)c1c2nc3c(C(=O)N[C@H](C(=O)N[C@@H](C(=O)N4CC(=O)C[C@H]4C(=O)OC)C(C)C)[C@@H](C)O)ccc(C)c3oc-2c(C)c(=O)c1N)[C@@H](C)O)C(C)C`: the outcome in the experiment with Calf thymus DNA [1], in the experiment on Calf thymus DNA [2] and with Calf thymus DNA [3] was inactive. Also, the Activity result in the experiment with P388 is on record as “<=25%”.

Turning to `CNC(=O)[C@H](NC(=O)[C@@H](NC(=O)c1c2nc3c(C(=O)N[C@H](C(=O)N[C@@H](C(=O)NC)C(C)C)[C@@H](C)O)ccc(C)c3oc-2c(C)c(=O)c1N)[C@@H](C)O)C(C)C`, the result with Calf thymus DNA [1], in the experiment on Calf thymus DNA [2] and with Calf thymus DNA [3] was inactive. Further, the Ratio in the experiment with Bacillus spizizenii [14] is given as 1.1. Moreover, the values for the Activity with Calf thymus DNA [5] and with P388 were 17% and “<=25%”, respectively. Moreover, the zone of inhibition at 40 µg/mL with Bacillus spizizenii [15] came out at 8.5 mm.

`Cc1c2oc3c(C)ccc(C(=O)N[C@H](C(=O)N[C@@H](C(=O)O)C(C)C)[C@@H](C)O)c3nc-2c(C(=O)N[C@H](C(=O)N[C@@H](C(=O)O)C(C)C)[C@@H](C)O)c(N)c1=O`: the result in the experiment with Calf thymus DNA [1], in the experiment on Calf thymus DNA [2] and in the experiment with Calf thymus DNA [3] was inactive. In the experiment on Bacillus spizizenii [14], the Ratio came out at 5.3. The zone of inhibition at 40 µg/mL in the experiment with Bacillus spizizenii [15] is 14.3 mm. Further, the Activity result in the experiment with P388 is “<=25%”.

With `Cc1c2oc3c(C)ccc(C(=O)N[C@H](C(=O)N[C@@H](C(=O)NCCO)C(C)C)[C@@H](C)O)c3nc-2c(C(=O)N[C@H](C(=O)N[C@@H](C(=O)NCCO)C(C)C)[C@@H](C)O)c(N)c1=O`, the outcome with Calf thymus DNA [1], in the experiment on Calf thymus DNA [2] and in the experiment with Calf thymus DNA [3] was inactive. In addition, the Activity result in the experiment on P388 is reported as “<=25%”.

`COC(=O)[C@H](NC(=O)[C@@H](NC(=O)c1c2nc3c(C(=O)N[C@H](C(=O)N[C@@H](C(=O)OC)C(C)C)[C@@H](C)O)ccc(C)c3oc-2c(C)c(=O)c1N)[C@@H](C)O)C(C)C`: the outcome with Calf thymus DNA [1], in the experiment with Calf thymus DNA [2] and in the experiment on Calf thymus DNA [3] was inactive. Further, in the experiment with Bacillus spizizenii [14], the Ratio amounted to 9.6. The zone of inhibition at 40 µg/mL in the experiment on Bacillus spizizenii [15] was 16.6 mm. For the same compound, the Activity in the experiment on Calf thymus DNA [9] is 30%; with Calf thymus DNA [12] it was 10%; in the experiment with P388, “<=25%”.

Values taken from ChEMBL document CHEMBL3244282, “Synthesis and evaluation of bis-dipeptide and bis-tripeptide analogues of actinomycin D” (1978).
